# Laboratory results taken from ChEMBL document CHEMBL4011658 (J Med Chem, 2017).
# Activity calls are given as the source filed them. The rule behind the calls is not given here. Residues, ends and D or L forms follow the SMILES beside them. *: point of attachment. Boc = CC(C)(C)OC(=O)*
# Columns and labels:
# Cryptococcus neoformans [1] = test: Antifungal activity against Cryptococcus neoformans ATCC 90113 after 70 to 74 hrs by alamar blue dye based CLSI method; type: functional
# SK-OV-3 = test: Cytotoxicity against human SKOV3 cells assessed as reduction in cell viability after 48 hrs by neutral red uptake assay; type: cell-based; conditions: sk-ov-3, 48 h
# In short: (§1)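 Cells seeded at 25 000 per well and grown 24 h to confluence, then exposed to peptides up to 10 μg/mL for 48 h; viability by modified neutral red uptake; doxorubicin positive control, DMSO negative control.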
# SK-MEL = test: Cytotoxicity against human SK-MEL cells assessed as reduction in cell viability after 48 hrs by neutral red uptake assay; type: cell-based; in short: as §1
# BT-549 = test: Cytotoxicity against human BT549 cells assessed as reduction in cell viability after 48 hrs by neutral red uptake assay; type: cell-based; conditions: bt-549, 48 h; in short: as §1
# LLC-PK1 = test: Cytotoxicity against pig LLC-PK1 cells assessed as reduction in cell viability after 48 hrs by neutral red uptake assay; type: cell-based, Sus scrofa; conditions: llc-pk1, 48 h; in short: as §1
# Vero = test: Cytotoxicity against African green monkey Vero cells assessed as reduction in cell viability after 48 hrs by neutral red uptake assay; type: cell-based; conditions: chlorocebus sabaeus; in short: as §1
# [2] = Selectivity index, ratio of cytotoxicity against human SKOV3 cells to IC50 for Cryptococcus neoformans ATCC 90113; type: toxicity, cell-based; conditions: read-out: Selectivity Index
# [3] = Selectivity index, ratio of cytotoxicity against human SK-MEL cells to IC50 for Cryptococcus neoformans ATCC 90113; type: toxicity, cell-based; conditions: read-out: Selectivity Index
# [4] = Selectivity index, ratio of cytotoxicity against human BT549 cells to IC50 for Cryptococcus neoformans ATCC 90113; type: toxicity, cell-based; conditions: read-out: Selectivity Index
# [5] = Selectivity index, ratio of cytotoxicity against pig LLC-PK1 cells to IC50 for Cryptococcus neoformans ATCC 90113; type: toxicity, cell-based; conditions: read-out: Selectivity Index
# [6] = Selectivity index, ratio of cytotoxicity against African green monkey VERO cells to IC50 for Cryptococcus neoformans ATCC 90113; type: toxicity, cell-based; conditions: read-out: Selectivity Index
# Staphylococcus aureus [7] = test: Antibacterial activity against Staphylococcus aureus ATCC 29213 after […] hrs by alamar blue dye based CLSI method; type: functional
# Staphylococcus aureus [8] = test: Antibacterial activity against methicillin-resistant Staphylococcus aureus ATCC 33591 after 16 to 20 hrs by alamar blue dye based CLSI method; type: functional
# [9] = Selectivity index, ratio of cytotoxicity against human SKOV3 cells to IC50 for Staphylococcus aureus ATCC 29213; type: toxicity, cell-based; conditions: read-out: Selectivity Index
# In short: (§2)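 Selectivity index is the ratio CTX/IC50. For CTX, cells were seeded at 25 000 per well and grown 24 h, then exposed to peptide up to 10 μg/mL for 48 h, with viability by neutral red uptake. […] The inoculum was 5 × 10^5 CFU/mL, with OD530 read before and after incubation.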
# [10] = Selectivity index, ratio of cytotoxicity against human SK-MEL cells to IC50 for Staphylococcus aureus ATCC 29213; type: toxicity, cell-based; conditions: read-out: Selectivity Index; in short: as §2
# [11] = Selectivity index, ratio of cytotoxicity against human BT549 cells to IC50 for Staphylococcus aureus ATCC 29213; type: toxicity, cell-based; conditions: read-out: Selectivity Index; in short: as §2
# [12] = Selectivity index, ratio of cytotoxicity against pig LLC-PK1 cells to IC50 for Staphylococcus aureus ATCC 29213; type: toxicity, cell-based; conditions: read-out: Selectivity Index; in short: as §2
# [13] = Selectivity index, ratio of cytotoxicity against African green monkey VERO cells to IC50 for Staphylococcus aureus ATCC 29213; type: toxicity, cell-based; conditions: read-out: Selectivity Index; in short: as §2
# [14] = Selectivity index, ratio of cytotoxicity against human SKOV3 cells to IC50 for methicillin-resistant Staphylococcus aureus ATCC 33591; type: toxicity, cell-based; conditions: read-out: Selectivity Index
# In short: (§3)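 Selectivity index is the ratio CTX/IC50. For CTX, cells were seeded at 25 000 per well and grown 24 h, then given peptide up to 10 μg/mL for 48 h, with neutral red uptake read-out. […] OD530 was read before and after 16−20 h at 35 °C.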
# [15] = Selectivity index, ratio of cytotoxicity against human SK-MEL cells to IC50 for methicillin-resistant Staphylococcus aureus ATCC 33591; type: toxicity, cell-based; conditions: read-out: Selectivity Index; in short: as §3
# [16] = Selectivity index, ratio of cytotoxicity against human BT549 cells to IC50 for methicillin-resistant Staphylococcus aureus ATCC 33591; type: toxicity, cell-based; conditions: read-out: Selectivity Index; in short: as §3
# [17] = Selectivity index, ratio of cytotoxicity against pig LLC-PK1 cells to IC50 for methicillin-resistant Staphylococcus aureus ATCC 33591; type: toxicity, cell-based; conditions: read-out: Selectivity Index; in short: as §3
# [18] = Selectivity index, ratio of cytotoxicity against African green monkey VERO cells to IC50 for methicillin-resistant Staphylococcus aureus ATCC 33591; type: toxicity, cell-based; conditions: read-out: Selectivity Index; in short: as §3
# Escherichia coli = test: Antibacterial activity against Escherichia coli ATCC 35218 after 16 to 20 hrs by alamar blue dye based CLSI method; type: functional
# Candida = test: Antifungal activity against Candida; type: functional
# Aspergillus = test: Antifungal activity against Aspergillus; type: functional
# Cryptococcus neoformans [19] = test: Antifungal activity against Cryptococcus neoformans ATCC 350 after 70 to 74 hrs by alamar blue dye based CLSI method; type: functional
# Cryptococcus neoformans [20] = test: Fungicidal activity against Cryptococcus neoformans ATCC 350 at 0.39 ug/ml up to 4 hrs by time kill assay; type: functional
# [21] = Metabolic stability of the compound assessed as trypsin (unknown origin)-mediated compound hydrolysis at compound to trypsin ratio of 100 to 0.5 after 2 hrs by RP-HPLC analysis; type: ADME; conditions: human
# In short: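 Peptide:trypsin 100:0.5 mol/mol in 0.1 M NH4CO3, 0.1 mM CaCl2, pH 8.3, shaken at 37 °C, 200 rpm; aliquot analysed by RP-HPLC, retention time and peak intensity compared with untreated peptide; 2 h sampling per results text.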
# Cryptococcus neoformans [22] = test: Induction of membrane permeabilization in Cryptococcus neoformans ATCC 350 assessed as increase in propidium iodide uptake at 0.39 ug/ml after 1 hr by confocal microscopic analysis; type: functional
# Cryptococcus neoformans [23] = test: Induction of membrane permeabilization in Cryptococcus neoformans ATCC 350 at 0.39 ug/ml after 1 hr using FITC labeled compound by confocal microscopic analysis; type: functional
# Cryptococcus neoformans [24] = test: Induction of nuclear fragmentation in Cryptococcus neoformans ATCC 350 at 0.39 ug/ml after 1 hr by DAPI staining based confocal microscopic analysis; type: functional
# Cryptococcus neoformans [25] = test: Induction of morphological changes in Cryptococcus neoformans ATCC 350 assessed as cell wall breakage at 0.39 ug/ml after 1 hr by uranyl acetate/lead acetate staining based scanning electron microscopic analysis; type: functional
# Cryptococcus neoformans [26] = test: Disruption of cell wall membrane in Cryptococcus neoformans ATCC 350 at 0.39 ug/ml after 1 hr by uranyl acetate/lead acetate staining based transmission electron microscopic analysis; type: functional
# Cryptococcus neoformans [27] = test: Disruption of plasma membrane in Cryptococcus neoformans ATCC 350 at 0.39 ug/ml after 1 hr by uranyl acetate/lead acetate staining based transmission electron microscopic analysis; type: functional
# Cryptococcus neoformans [28] = test: Synergistic antifungal activity against Cryptococcus neoformans ATCC 350 in presence of fluconazole by checkerboard method; type: functional
# Cryptococcus neoformans [29] = test: Synergistic antifungal activity against Cryptococcus neoformans ATCC 350 in presence of amphotericin B by checkerboard method; type: functional
# Cryptococcus neoformans [30] = test: Synergistic antifungal activity against Cryptococcus neoformans ATCC 350 assessed as fold reduction in MIC in presence of fluconazole by checkerboard method relative to control; type: functional
# Cryptococcus neoformans [31] = test: Synergistic antifungal activity against Cryptococcus neoformans ATCC 350 assessed as fold reduction in MIC in presence of amphotericin B by checkerboard method relative to control; type: functional
# Cryptococcus neoformans [32] = test: Synergistic antifungal activity against Cryptococcus neoformans ATCC 350 assessed as fold reduction in fluconazole MIC by checkerboard method relative to fluconazole alone; type: functional
# Cryptococcus neoformans [33] = test: Synergistic antifungal activity against Cryptococcus neoformans ATCC 350 assessed as fold reduction in amphotericin B MIC by checkerboard method relative to amphotericin B alone; type: functional
# Cryptococcus neoformans [34] = test: Fungicidal activity against Cryptococcus neoformans ATCC 350 at antifungal MIC after 4 hrs by time kill assay; type: functional
# Cryptococcus neoformans [35] = test: Induction of membrane permeabilization in Cryptococcus neoformans ATCC 350 after 1 hr using FITC labeled compound by confocal microscopic analysis; type: functional
compound,measurement,setting,value
COC(=O)[C@H](Cc1c[nH]c(-c2ccc(-c3ccccc3)cc2)n1)NC(=O)[C@H](Cc1c[nH]c2ccccc12)NC(=O)[C@@H](N)Cc1c[nH]c(-c2ccc(-c3ccccc3)cc2)n1,IC50,Cryptococcus neoformans [1],0.35 µg/mL
same,MFC,Cryptococcus neoformans [1],0.63 µg/mL
same,MIC,Cryptococcus neoformans [1],0.63 µg/mL
same,Activity,SK-OV-3,> 10 µg/mL
same,Activity,SK-MEL,> 10 µg/mL
same,Activity,BT-549,> 10 µg/mL
same,Activity,LLC-PK1,> 10 µg/mL
same,Activity,Vero,> 10 µg/mL
same,selectivity ratio,[2],> 28.6
same,selectivity ratio,[3],> 28.6
same,selectivity ratio,[4],> 28.6
same,selectivity ratio,[5],> 28.6
same,selectivity ratio,[6],> 28.6
same,IC50,Staphylococcus aureus [7],2.56 µg/mL
same,MBC,Staphylococcus aureus [7],> 20 µg/mL
same,MIC,Staphylococcus aureus [7],> 20 µg/mL
same,IC50,Staphylococcus aureus [8],1.93 µg/mL
same,MBC,Staphylococcus aureus [8],10 µg/mL
same,MIC,Staphylococcus aureus [8],5 µg/mL
same,selectivity ratio,[9],> 3.9
same,selectivity ratio,[10],> 3.9
same,selectivity ratio,[11],> 3.9
same,selectivity ratio,[12],> 3.9
same,selectivity ratio,[13],> 3.9
same,selectivity ratio,[14],> 5.18
same,selectivity ratio,[15],> 5.18
same,selectivity ratio,[16],> 5.18
same,selectivity ratio,[17],> 5.18
same,selectivity ratio,[18],> 5.18
same,Activity,Escherichia coli,inactive
same,Activity,Candida,inactive
same,Activity,Aspergillus,inactive
same,MIC,Cryptococcus neoformans [19],0.44 µM
same,Activity,Cryptococcus neoformans [20],Active
same,Stability,[21],Stable
same,Activity,Cryptococcus neoformans [22],Active
same,Activity,Cryptococcus neoformans [23],Active
same,Activity,Cryptococcus neoformans [24],Active
same,Activity,Cryptococcus neoformans [25],Active
same,Activity,Cryptococcus neoformans [26],Active
same,Activity,Cryptococcus neoformans [27],Active
same,fractional inhibitory concentration index (FICI),Cryptococcus neoformans [28],0.308
same,fractional inhibitory concentration index (FICI),Cryptococcus neoformans [29],0.092
same,fold change (FC),Cryptococcus neoformans [30],16
same,fold change (FC),Cryptococcus neoformans [31],32
same,fold change (FC),Cryptococcus neoformans [32],4
same,fold change (FC),Cryptococcus neoformans [33],16
COC(=O)[C@H](Cc1c[nH]cn1)NC(=O)[C@H](Cc1c[nH]c2ccccc12)NC(=O)[C@H](Cc1c[nH]cn1)NC(=O)OC(C)(C)C (Boc-His-Trp-His-OMe),IC50,Cryptococcus neoformans [1],> 20 µg/mL
same,Activity,SK-OV-3,> 10 µg/mL
same,Activity,SK-MEL,> 10 µg/mL
same,Activity,BT-549,> 10 µg/mL
same,Activity,LLC-PK1,> 10 µg/mL
same,Activity,Vero,> 10 µg/mL
same,Activity,Escherichia coli,inactive
same,Activity,Candida,inactive
same,Activity,Aspergillus,inactive
same,Activity,Cryptococcus neoformans [34],inactive
N[C@@H](Cc1c[nH]c(-c2ccccc2)n1)C(=O)N[C@@H](Cc1c[nH]c2ccccc12)C(=O)N[C@@H](Cc1c[nH]c(-c2ccccc2)n1)C(=O)NCc1ccccc1,IC50,Cryptococcus neoformans [1],> 20 µg/mL
same,Activity,SK-OV-3,> 10 µg/mL
same,Activity,SK-MEL,> 10 µg/mL
same,Activity,BT-549,> 10 µg/mL
same,Activity,LLC-PK1,> 10 µg/mL
same,Activity,Vero,> 10 µg/mL
same,Activity,Escherichia coli,inactive
same,Activity,Candida,inactive
same,Activity,Aspergillus,inactive
same,Activity,Cryptococcus neoformans [35],inactive
